Assay results published in paper PMC3983339 (Journal of Medicinal Chemistry, 2014).

Legend:
PRMT1 [1] = target: T1, PRMT1 (Rattus norvegicus, UniProt Q63009); test: radiometric P81 filter binding assay, PRMT1; type: biochemical; details: for inhibition at 20 µM: read-out: inhibition of PRMT1
PRMT1 [2] = target: T1, PRMT1; test: steady-state kinetic analysis of PRMT1 inhibition; type: biochemical; details: for Ki: Kis
PRMT1 [3] = target: T1, PRMT1; test: competitive fluorescence anisotropy binding assay; details: 524 nm, 0.2 μM H4-FL, 2.0 μM PRMT1, increasing compound concentration
Method in brief: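 Recombinant His6-PRMT1 was expressed in E. coli BL21(DE3) and Ni-NTA purified. 0.2 μM fluorescein-H4(1–20) and 2 μM PRMT1 were mixed, then test compound was titrated in until anisotropy levelled off. Excitation was 498 nm and emission 524 nm. Anisotropy from several scans was plotted against inhibitor concentration.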

[4] = test system: intracellular PRMT1 activity (GFP-ALY methylation) in 293T cells; test: GFP-ALY methylation in 293T cells; type: cell-based, human
Method in brief: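 A stable 293T line expressing GFP-ALY, kept in DMEM plus 10% FBS, was exposed to 20 μM test compound for 15 h. Cells were lysed on ice for 30 min in H buffer (150 mM NaCl, 20 mM Tris pH 7.8, 1% NP-40, phosphatase/protease inhibitors, 1 mM DTT) and cleared at 12000g for 20 min. GFP-ALY was pulled down on GFP antibody beads and analysed by SDS–PAGE and ASYM24 Western blot with chemiluminescence detection.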

leukemia cell lines = test: CellTiter-Glo cell viability, panel of leukemia cell lines; type: cell-based; details: 10 different leukemia cell lines, 20 μM, 3 consecutive days
HEL cells = test: CellTiter-Glo cell viability, HEL cells; type: cell-based; details: HEL cells (JAK2V617F), 20 μM, 3 days
Method in brief: (§1)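 Leukemia cell lines were grown in RPMI plus 10% FBS and seeded at 1000–1500 cells per well. Cultures received 20 μM test compound or an equal amount of DMSO. CellTiter-Glo reagent was added at 0, 24, 48 and 72 h after treatment, and luminescence was read. Viability is expressed as viable cells in the treated group as a percentage of the DMSO control.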

CMY cells = test: CellTiter-Glo cell viability, CMY cells; type: cell-based; details: 20 μM, compared with HEL, Jurkat, HL-60
Method in brief: as §1

CHRF-288-11 cells = test: CellTiter-Glo cell viability, CHRF-288-11 cells; type: cell-based; details: 20 μM, compared with HEL, Jurkat, HL-60
Method in brief: as §1

MOLM-13 cells = test: CellTiter-Glo cell viability, MOLM-13 cells; type: cell-based; details: 20 μM, compared with HEL, Jurkat, HL-60
Method in brief: as §1

PRMT5 = PRMT5 (Homo sapiens, UniProt O14744); test: radiometric P81 filter binding assay, PRMT5; type: biochemical; details: initial screening at 20 μM compound
Method in brief: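 HA-PRMT5 was co-expressed with WDR77 in HEK293T cells and purified on HA-peptide agarose by peptide elution. Reactions at 30 °C used 50 mM HEPES pH 8.0, 50 mM NaCl, 1 mM EDTA, 0.5 mM DTT, with 0.5 μM [3H]SAM and 1 μM H4(1–20) peptide. Test compound at 20 μM was preincubated with enzyme and [3H]SAM for 5 min at room temperature, then peptide was added to start the reaction. Mixtures were spotted on P81 paper, washed with 50 mM NaHCO3 pH 9.0, and counted by scintillation. Controls lacked inhibitor, or both peptide and inhibitor.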

[5] = varied H4-20, [3H]AdoMet fixed at 3 μM

T1 sequence (Q63009 whole entry): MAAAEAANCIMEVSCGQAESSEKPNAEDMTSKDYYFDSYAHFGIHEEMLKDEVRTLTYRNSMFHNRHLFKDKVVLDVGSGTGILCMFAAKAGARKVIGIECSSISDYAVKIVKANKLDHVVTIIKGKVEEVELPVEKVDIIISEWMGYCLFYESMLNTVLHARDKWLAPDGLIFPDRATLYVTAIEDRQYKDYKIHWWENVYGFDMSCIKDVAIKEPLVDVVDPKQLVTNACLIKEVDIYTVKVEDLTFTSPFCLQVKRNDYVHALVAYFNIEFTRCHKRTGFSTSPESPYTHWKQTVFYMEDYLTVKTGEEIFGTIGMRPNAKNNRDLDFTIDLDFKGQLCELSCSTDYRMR
Chain of PRMT5 (O14744 whole entry, species assumed): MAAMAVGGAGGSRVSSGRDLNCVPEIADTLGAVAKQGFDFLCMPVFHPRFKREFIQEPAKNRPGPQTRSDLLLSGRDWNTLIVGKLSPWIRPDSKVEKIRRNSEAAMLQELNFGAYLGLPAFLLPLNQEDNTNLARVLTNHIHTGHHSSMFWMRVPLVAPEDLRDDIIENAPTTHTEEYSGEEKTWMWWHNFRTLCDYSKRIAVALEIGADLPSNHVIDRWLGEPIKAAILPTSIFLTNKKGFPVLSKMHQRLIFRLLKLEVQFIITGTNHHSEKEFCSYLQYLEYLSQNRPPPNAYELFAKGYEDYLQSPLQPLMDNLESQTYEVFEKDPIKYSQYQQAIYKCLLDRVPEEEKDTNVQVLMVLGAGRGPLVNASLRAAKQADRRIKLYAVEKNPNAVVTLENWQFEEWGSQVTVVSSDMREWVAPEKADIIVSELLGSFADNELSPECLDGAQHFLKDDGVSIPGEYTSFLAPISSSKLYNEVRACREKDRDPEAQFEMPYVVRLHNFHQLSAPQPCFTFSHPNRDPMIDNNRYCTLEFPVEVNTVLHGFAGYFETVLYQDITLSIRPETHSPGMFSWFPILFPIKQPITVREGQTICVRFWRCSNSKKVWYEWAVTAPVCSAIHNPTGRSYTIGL
Chain of PRMT5 (Q9BQA1 whole entry partner, species assumed): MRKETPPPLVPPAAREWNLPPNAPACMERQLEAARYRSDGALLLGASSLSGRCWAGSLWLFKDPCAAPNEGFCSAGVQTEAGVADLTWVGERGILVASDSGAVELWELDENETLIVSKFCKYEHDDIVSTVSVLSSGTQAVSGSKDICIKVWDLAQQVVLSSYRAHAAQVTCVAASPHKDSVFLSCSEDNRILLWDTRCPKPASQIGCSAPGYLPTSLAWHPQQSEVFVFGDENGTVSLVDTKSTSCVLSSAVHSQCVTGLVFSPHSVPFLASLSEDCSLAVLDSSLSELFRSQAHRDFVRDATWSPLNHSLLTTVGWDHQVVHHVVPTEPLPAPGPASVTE

Row | Compound | inhibition at 20 µM (PRMT1 [1]) | Ki (PRMT1 [2]; [5]) | Ki (PRMT1 [2]; varied [3H]SAM, H4-20 fixed at 15 μM) | Kis smaller than Kii (PRMT1 [2]; varied H4-20) | Kii (PRMT1 [2]; [5]) | fluorescence anisotropy plateau of H4-FL and PRMT1 mixture (PRMT1 [3]) | level of methylated GFP-ALY protein ([4]; 293T cells, 20 μM, 15 h, ASYM24 antibody) | cell membrane permeability ([4]; inferred from inhibition of cellular PRMT1 activity in 293T cells) | cell growth (leukemia cell lines) | cell growth (HEL cells) | sensitivity of cell growth versus other cell lines (CMY cells) | sensitivity of cell growth versus other cell lines (CHRF-288-11 cells) | sensitivity of cell growth versus other cell lines (MOLM-13 cells) | inhibition of PRMT1 (PRMT1 [1]; initial screening at 20 μM compound) | inhibition of PRMT5 (PRMT5)
1 | N=C(N)c1ccc(-c2ccc(-c3ccc(C(=N)N)cc3)o2)cc1 [Compound 1, 2,5-bis(4-amidinophenyl)furan] | > 75% | 2.6 µM | 16 µM | about 14 fold | 38 µM | about 0.055 | significantly reduced | permeable to cell membrane | inhibited cell growth for most of the leukemia cell lines | except HEL cells | more sensitive | more sensitive | more sensitive | – | –
2 | N=C(N)c1ccc(-c2ccc(-c3ccc(OCCCCCCCCOc4ccc(-c5ccc(-c6ccc(C(=N)N)cc6)o5)cc4)cc3)o2)cc1 [Compound 2] | > 85% | – | – | – | – | – | – | – | – | – | – | – | – | – | –
3 | N=C(N)c1ccc(-c2ccc(-c3ccc(C(=N)N)c(F)c3)o2)cc1F [Compound 21] | – | – | – | – | – | – | – | – | – | – | – | – | – | very weak activity | very weak activity
